Source: PubChem BioAssay
Activity calls are given as the source filed them.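 The calls were made as follows, unless noted: active = duplicate-averaged activation above buffer control mean plus 5 SD of those controls; inactive = the rest.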

Columns and labels:
[1] = thallium flux activation in parental CHO cells, counter-screen for KCNQ1 potentiator project (AID 493006); conditions: parental CHO-K1 cells, FluxOR thallium flux, at 10 µM; active compounds read high
Procedure, shortened: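 Assay system: Untransfected host CHO-K1 cells with FluxOR thallium dye | Probe or stimulus: Potassium/thallium depolarization pulse | Schedule: Overnight 37 °C plating, 90 min RT dye, 20 min compound | Detection: Kinetic thallium-flux fluorescence | Read-out: Max-minus-min fluorescence over baseline, percent of buffer-to-R-L3 span | Benchmarks: Low control buffer, high control R-L3 activator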

[2] = molecular target: Potassium voltage-gated channel subfamily KQT member 1 (Homo sapiens) (UniProt P51787); assay: KCNQ1 potassium channel potentiators, confirmation, FluxOR thallium flux, CHO cells, duplicates (AID 493007;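 active = potentiation averaged over duplicate wells exceeding buffer-only control mean by more than 3 SD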;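 as to outcome: cells depolarized by a potassium plus thallium sulfate stimulus after compound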); conditions: KCNQ1 cell line, FluxOR thallium flux fluorescence, at 10 µM; active compounds read high, % of reference activator effect, buffer zero
Sequence of Potassium voltage-gated channel subfamily KQT member 1 (Homo sapiens) (P51787 whole entry, looked up): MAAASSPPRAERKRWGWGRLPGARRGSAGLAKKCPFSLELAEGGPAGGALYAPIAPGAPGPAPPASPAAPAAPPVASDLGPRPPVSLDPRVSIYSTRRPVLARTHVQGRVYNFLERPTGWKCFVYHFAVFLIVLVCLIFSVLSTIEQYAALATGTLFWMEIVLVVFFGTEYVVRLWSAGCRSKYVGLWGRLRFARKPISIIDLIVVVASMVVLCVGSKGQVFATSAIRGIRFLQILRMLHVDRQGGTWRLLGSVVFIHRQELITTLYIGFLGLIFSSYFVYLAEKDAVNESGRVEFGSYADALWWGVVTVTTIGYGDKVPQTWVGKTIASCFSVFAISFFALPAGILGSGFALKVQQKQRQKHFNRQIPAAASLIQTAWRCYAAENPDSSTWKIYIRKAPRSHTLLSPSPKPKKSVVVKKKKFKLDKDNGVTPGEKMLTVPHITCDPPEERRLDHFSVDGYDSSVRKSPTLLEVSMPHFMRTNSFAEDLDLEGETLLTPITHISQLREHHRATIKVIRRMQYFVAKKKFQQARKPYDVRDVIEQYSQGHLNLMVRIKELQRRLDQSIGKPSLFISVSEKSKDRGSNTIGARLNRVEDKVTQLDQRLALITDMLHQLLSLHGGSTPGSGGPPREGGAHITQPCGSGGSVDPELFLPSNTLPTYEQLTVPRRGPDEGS
Procedure, shortened: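 Material: KCNQ1-expressing CHO cell line; Incubation: FluxOR dye loading 90 min, compound exposure 20 min, room temperature; Detection: FluxOR Tl+ flux fluorescence, 10 s baseline plus 110 s recording; Read-out: percent activation between buffer and R-L3 responses; Control set: buffer-only wells as 0% and R-L3 activator as 100%; Replication: duplicate wells per compound.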

[3] = molecular target: Potassium voltage-gated channel subfamily KQT member 2 (Rattus norvegicus) (UniProt O88943); assay: rat KCNQ2 channel potentiation, selectivity assay for KCNQ1 potentiator project, KCNQ2-CHO-K1 cells (AID 493009;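 active = mean duplicate potentiation above the buffer control mean plus 5 SD of buffer wells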;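 also: assay conditions were tuned for KCNQ1 rather than KCNQ2 modulators; signal is max minus min fluorescence divided by baseline after thallium stimulus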); conditions: FluxOR thallium flux fluorescence, at 10 µM; active compounds read high, scaled: buffer 0, activator control 100
Sequence of Potassium voltage-gated channel subfamily KQT member 2 (Rattus norvegicus) (O88943 whole entry, looked up): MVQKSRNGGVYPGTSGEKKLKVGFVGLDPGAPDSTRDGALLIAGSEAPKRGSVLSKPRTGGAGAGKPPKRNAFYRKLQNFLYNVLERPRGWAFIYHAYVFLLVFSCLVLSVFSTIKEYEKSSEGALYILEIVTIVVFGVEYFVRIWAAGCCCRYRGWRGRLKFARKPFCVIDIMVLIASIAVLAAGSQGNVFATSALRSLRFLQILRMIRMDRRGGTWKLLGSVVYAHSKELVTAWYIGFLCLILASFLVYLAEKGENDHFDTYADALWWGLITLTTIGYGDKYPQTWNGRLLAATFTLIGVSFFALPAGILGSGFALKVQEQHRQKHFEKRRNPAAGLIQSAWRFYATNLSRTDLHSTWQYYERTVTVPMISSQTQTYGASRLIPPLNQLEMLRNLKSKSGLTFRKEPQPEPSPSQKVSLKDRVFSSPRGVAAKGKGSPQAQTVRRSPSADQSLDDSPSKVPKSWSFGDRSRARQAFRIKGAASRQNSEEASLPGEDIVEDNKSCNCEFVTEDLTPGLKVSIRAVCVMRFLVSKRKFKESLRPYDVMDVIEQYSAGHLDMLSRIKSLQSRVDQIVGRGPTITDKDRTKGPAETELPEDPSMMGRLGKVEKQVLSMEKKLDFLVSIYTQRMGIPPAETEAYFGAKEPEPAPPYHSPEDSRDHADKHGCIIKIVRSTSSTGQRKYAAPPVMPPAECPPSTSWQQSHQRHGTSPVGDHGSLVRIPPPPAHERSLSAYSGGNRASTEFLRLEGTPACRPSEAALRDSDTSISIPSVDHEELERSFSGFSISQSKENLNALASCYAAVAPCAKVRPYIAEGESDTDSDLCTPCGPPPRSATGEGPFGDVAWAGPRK

[4] = molecular target: Potassium voltage-gated channel subfamily KQT member 1 (Homo sapiens) (UniProt P51787); assay: KCNQ1 channel current potentiators, confirmation, orthogonal assay for KCNQ1 potentiator project, IonWorks patch clamp, KCNQ1-CHO cells (AID 493184;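 active = current rise at least 3 SD above the untreated control mean in each of two repeat wells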;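 as to current potentiation: percent change of the same well's current before compound addition so 0% = no change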); conditions: automated patch clamp current, at 10 µM; active compounds read high
Procedure, shortened: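 assay system = KCNQ1-expressing CHO cells | medium = external bath solution at pH 7.4 | probe or stimulus = 2,000 ms depolarization, -90 to +40 mV | compound dosing = 10 µM final, single point | measured by = automated voltage clamp, amphotericin B perforated patch | measure = percent current increase versus pre-compound level | replication = duplicates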

Structure (SMILES) | outcome [1] | outcome [2] | outcome [3] | current potentiation [4] | outcome [4] | activation [1] | potentiation [2] | potentiation [3]
CCOc1ccccc1C1c2[nH]c3ccccc3c2C[C@H]2C(=O)N(C3CC3)CC(=O)N12 (stereo not given in full) | inactive | inactive | inactive | 22.3% (active) |  |  |  | 
Cc1ccc2sc(N(CCCN(C)C)C(=O)CCS(=O)(=O)c3ccccc3)nc2c1C | inactive | inactive | inactive |  | inactive |  |  | 
COC(=O)c1ccc(N2CCN(S(=O)(=O)c3ccc(Br)cc3)CC2)c([N+](=O)[O-])c1 | inactive | inactive | inactive |  | inactive |  |  | 
O=C(Nc1ccc(Cl)cn1)c1cccc(S(=O)(=O)N2CCOCC2)c1 | inactive | inactive | inactive |  | inactive |  |  | 
CN(CCCNC(=O)CSc1cc(=O)n(C)c2ccc(Cl)cc12)Cc1ccccc1 | inactive | inactive | inactive |  | inactive |  |  | 
CCOC(=O)c1sc(NC(=S)NC(=O)c2ccco2)nc1C |  |  |  |  | inactive | 142% (active) | 37% (active) | 157% (active)
CN1CCN(S(=O)(=O)c2cccc(C(=O)Nc3cc(Cl)ccc3N3CCOCC3)c2)CC1 | inactive | inactive | inactive |  | inactive |  |  | 
CS(=O)(=O)N1CCC(C(=O)Nc2ccc(OCc3ccccc3)cc2)CC1 | inactive | inactive | inactive |  | inactive |  |  | 
CCCn1c(=S)[nH]c2ccccc2c1=O |  |  |  |  | inactive | 153% (active) | 18.5% (active) | 168% (active)
CC1Cc2ccccc2N1C(=S)NC(=O)C1(C)CC1(Cl)Cl (stereo not given) |  |  |  |  | inactive | 236% (active) | 72.5% (active) | 267% (active)
Cc1nn(-c2ccccc2)nc1C(=O)NNC(=O)c1cccc2ccccc12 | inactive |  |  |  | inactive |  | 53% (active) | 182% (active)
COc1cccc(CNC(=O)C2CCN(S(=O)(=O)c3ccc(-n4cnnn4)cc3)CC2)c1 | inactive | inactive | inactive |  | inactive |  |  | 
Oc1c(N=Nc2ccccn2)ccc2ccccc12 |  |  |  |  | inactive | 182% (active) | 91.5% (active) | 168% (active)
COC(=O)C1C(=O)c2c([nH]c(C(=O)OCCSC)c2C)CC1C (stereo not given) | inactive | inactive | inactive |  | inactive |  |  | 
COC(=O)C(C)Sc1nc2c(c(=O)n(C)c(=O)n2C)n1Cc1cccc(C)c1 (stereo not given) | inactive | inactive | inactive |  | inactive |  |  | 
CCN1c2ccccc2-c2nc3ccccc3n2C1c1cccnc1 (stereo not given) | inactive | inactive | inactive |  | inactive |  |  | 
CCOc1ccc(NC(=O)Cn2sc3nc(C)cc(C)c3c2=O)cc1 |  | inactive | inactive |  | inactive | 142% (active) |  | 
CC(C)c1nc(Cl)c(C#N)c2c1CCC2 | inactive | inactive | inactive |  | inactive |  |  | 
COc1ccc(/C(O)=C2/C(=O)C(=O)N(CCCN(C)C)C2c2ccc(Cl)cc2)cc1OC (stereo not given) | inactive | inactive | inactive |  | inactive |  |  | 
CCOC(=O)c1c(-c2ccc(C)o2)csc1NC(=S)NC(=O)N(C)C |  |  |  |  | inactive | 266% (active) | 171% (active) | 314% (active)

Structure (SMILES) | outcome [1] | outcome [2] | outcome [3] | current potentiation [4] | outcome [4] | activation [1] | potentiation [2] | potentiation [3]
CCOC(=O)C1=NN(C(=O)c2ccc(OC)cc2)C(O)(c2ccc(Cl)cc2)C1 (stereo not given) |  |  |  |  | inactive | 456% (active) | 136% (active) | 428% (active)
COc1ccccc1C(=O)NNC(=O)C(=O)Nc1ccc(C)cc1 |  |  |  |  | inactive | 534% (active) | 182% (active) | 593% (active)
CC1(C)Cc2c(sc(/N=C/N3CCCCCC3)c2C#N)C(C)(C)N1 | inactive | inactive | inactive |  | inactive |  |  | 
CSc1nnc(-c2ccccc2)o1 | inactive | inactive | inactive |  | inactive |  |  | 
CC(C(=O)O)n1c2ccccc2c2cn[nH]c(=O)c21 (stereo not given) | inactive | inactive | inactive |  | inactive |  |  | 
CSc1ccccc1C(=O)NC1CCCc2ccccc21 (stereo not given) | inactive | inactive | inactive |  | inactive |  |  | 
CC(CCc1ccccc1)NC(=S)NC(=O)c1ccco1 (stereo not given) |  |  |  |  | inactive | 214% (active) | 69.5% (active) | 251% (active)
CC(=O)Oc1c(-c2ccc(Br)o2)oc2ccccc2c1=O |  |  |  |  | inactive | 480% (active) | 109% (active) | 482% (active)
COc1ccccc1CNCc1cccc(Oc2ccccc2)c1 | inactive | inactive | inactive |  | inactive |  |  | 
Cc1ccc(C)c(NC(=S)N(Cc2ccco2)C(C)c2cccs2)c1 (stereo not given) | inactive | inactive | inactive |  | inactive |  |  | 
CCC(C)CCCCCCCCCCC(=O)O (stereo not given) |  |  |  |  | inactive | 382% (active) | 318% (active) | 302% (active)
O=C(COc1ccc(Cl)cc1)NNC(=O)C(=O)NC1CCCCC1 | inactive | inactive |  |  | inactive |  |  | 158% (active)
O=C(NC1CCCC1)C(c1cccnc1)N(C(=O)c1csnn1)C1CC1 (stereo not given) | inactive | inactive | inactive |  | inactive |  |  | 
COc1ccc(-c2nc3ccc(C(=O)NCC(OC)OC)cc3nc2-c2ccc(OC)c(OC)c2)cc1OC | inactive | inactive | inactive |  | inactive |  |  | 
COCCN1CCCC(CNCc2cn(C)nc2-c2ccc(Oc3ccccc3)cc2)C1 (stereo not given) | inactive | inactive | inactive |  | inactive |  |  | 
COCCNC(=O)CN(C)S(=O)(=O)c1ccc(Br)cc1 | inactive | inactive | inactive |  | inactive |  |  | 
Cc1nn(CC2CC2)c(=O)n1-c1ccc(F)cc1 | inactive | inactive | inactive |  | inactive |  |  | 
CCCN(CCC)C(=S)NC(=O)c1ccc(Cl)cc1Cl |  |  |  |  | inactive | 470% (active) | 204% (active) | 448% (active)
Oc1ccc(C[C@@H]2CNCCN2CCc2cc(C(F)(F)F)cc(C(F)(F)F)c2)cc1 | inactive | inactive | inactive |  | inactive |  |  | 
CN(C(=O)c1ccco1)c1nnc(-c2ccc(F)cc2)s1 | inactive | inactive | inactive |  | inactive |  |  | 

Structure (SMILES) | outcome [1] | outcome [2] | outcome [3] | current potentiation [4] | outcome [4] | activation [1] | potentiation [2] | potentiation [3]
NC(N)=N/N=C/c1ccccc1OC(F)F | inactive | inactive | inactive |  | inactive |  |  | 
Fc1ccc(-c2csc(=S)[nH]2)cc1 |  |  |  |  | inactive | 416% (active) | 120% (active) | 398% (active)
S=c1nc(COc2ccccc2)[nH]c2ccccc12 |  |  |  |  | inactive | 698% (active) | 212% (active) | 552% (active)
COCCCNc1nc2ccccc2nc1NS(=O)(=O)c1cccs1 | inactive | inactive | inactive |  | inactive |  |  | 
N=c1ncn(Cc2ccccc2)c2nc(SCCOc3ccccc3)[nH]c12 | inactive | inactive | inactive |  | inactive |  |  | 
O=c1c2cc(Cl)cc(Cl)c2nc2n1CCC2 | inactive | inactive | inactive |  | inactive |  |  | 
O=C(CCC(=O)N1CCOc2ccc(Cl)cc21)NCCN1CCOCC1 | inactive | inactive | inactive |  | inactive |  |  | 
O=C(Nc1nnc(-c2ccc(F)cc2)o1)c1cc(Cl)sc1Cl |  |  |  |  | inactive | 330% (active) | 118% (active) | 284% (active)
Cc1ccccc1OC(=O)n1c(=S)oc2cc(Cl)ccc21 |  | inactive |  |  | inactive | 152% (active) |  | 157% (active)
Cc1cc(/C=N/NC(=O)c2nn(C)cc2Cl)c(C)n1-c1cccc(Br)c1 | inactive | inactive | inactive |  | inactive |  |  | 
COc1ccc(NC(=O)C(=O)NNC(=O)c2cccs2)cc1 |  |  |  |  | inactive | 177% (active) | 24.5% (active) | 187% (active)
CCOc1ccc2nc(/N=C/c3c(C)[nH]n(-c4ccc(C)cc4)c3=O)sc2c1 |  |  |  |  | inactive | 356% (active) | 120% (active) | 332% (active)
O=C(COc1ccc(C(=S)N2CCC(Cc3ccccc3)CC2)cc1)N1CCOCC1 | inactive | inactive | inactive |  | inactive |  |  | 
C=CCNc1nnc(SCC(=O)N2CCC(C(N)=O)CC2)s1 | inactive | inactive | inactive |  | inactive |  |  | 
O=C(NCc1ccco1)C1CC(c2ccc(Cl)cc2)=NO1 (stereo not given) | inactive | inactive | inactive |  | inactive |  |  | 
COC(=O)c1ccc(NC(=S)NC(=O)c2cc(-c3ccccc3)nc3ccccc23)cc1 |  |  |  |  | inactive | 174% (active) | 37% (active) | 178% (active)
Fc1ccc2nc(Nc3nc4c(F)cccc4s3)sc2c1 |  |  |  |  | inactive | 144% (active) | 69.5% (active) | 180% (active)
COc1ccc(N(Cc2ccccc2)S(=O)(=O)c2cccc(C(=O)O)c2)cc1 | inactive | inactive | inactive |  | inactive |  |  | 
Oc1c(CN2CCN(c3ccccn3)CC2)cc(Cl)c2cccnc12 |  |  |  |  | inactive | 148% (active) | 35% (active) | 172% (active)
CCC(CC)c1nnc(NC(=O)c2cc(C(=O)OC)cc([N+](=O)[O-])c2)s1 |  |  |  |  | inactive | 366% (active) | 179% (active) | 419% (active)
